Measurements: PubChem BioAssay AID463186 (The Scripps Research Institute Molecular Screening Center, 2010)
Active and inactive are the calls of the source.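 Rule for the calls: active = mean luminescence fold change over vehicle of at least 10; inactive = the rest.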

Biological target: G2/mitotic-specific cyclin-B1 (Homo sapiens) (UniProt P14635)
Assay: cyclin B degradation inhibitors, late-stage follow-up, selectivity assay for Wee1 degradation inhibitor project, cell-based, HeLa, luciferase fusion, luminescence, powder samples (AID 463186)
Settings: HeLa cyclin B-luciferase stability, at 0.1 µM, hits give high values
In short: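 Assay system: HeLa cells with cyclin B–luciferase fusion. Compound dosing: single nominal dose of 100 nM (0.1 µM) per compound. Times: 20 h compound exposure at 37 °C. Technique: luciferase luminescence.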

Chain of G2/mitotic-specific cyclin-B1 (Homo sapiens) (P14635 whole entry, looked up, the tested form may be a part): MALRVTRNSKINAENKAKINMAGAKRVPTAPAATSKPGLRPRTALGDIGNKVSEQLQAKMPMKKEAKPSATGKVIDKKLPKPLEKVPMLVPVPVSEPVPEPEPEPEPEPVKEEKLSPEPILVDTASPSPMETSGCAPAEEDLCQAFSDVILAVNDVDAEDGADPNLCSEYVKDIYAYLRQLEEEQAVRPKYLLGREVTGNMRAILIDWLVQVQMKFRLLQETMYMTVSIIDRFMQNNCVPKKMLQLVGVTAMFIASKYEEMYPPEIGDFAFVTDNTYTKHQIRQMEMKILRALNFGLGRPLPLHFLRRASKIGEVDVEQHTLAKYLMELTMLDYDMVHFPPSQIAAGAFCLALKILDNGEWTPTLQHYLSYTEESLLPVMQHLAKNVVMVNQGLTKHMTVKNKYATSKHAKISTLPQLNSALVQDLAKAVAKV

| SMILES | fold change |
| --- | --- |
| O=[N+]([O-])c1cccc2[nH]c(CNc3nc(N4CCOCC4)nc4c3ncn4-c3ccsc3)nc12 | 2.62 (inactive) |
| c1ccc2[nH]c(CNc3nc(N4CCOCC4)nc4c3ncn4-c3ccsc3)nc2c1 | 4.15 (inactive) |
